# Test results reported in PMC7413021 (The Journal of nutritional biochemistry, 2016).
# Assay: Measurement of phenolics in plasma
# Assay type: in vivo
# Details: 2 months old male mice fed diet containing 25% dried plum for 4 weeks
# Procedure, shortened: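 Male C57Bl/6 mice, 2 months old, fed control AIN-93G or diet with 25% test material for 4 weeks (n=8/group). At euthanasia, blood was drawn into lithium-heparin tubes and spun at 6500 rpm for 10 min at 4°C. Plasma was acidified 4:1 with 1% ascorbic acid in saline, purged with nitrogen and stored at −80°C. Quercetin glycosides and caffeic and gallic acid derivatives were profiled by LC/TOF-MS.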
"plasma concentration, CMin [nM]","plasma concentration, Caverage [nM]",Compound
3270,4990 ± 440,COc1cc(CCC(=O)O)ccc1O[C@@H]1O[C@H](C(=O)O)[C@@H](O)[C@H](O)[C@H]1O [Dihydroferulic acid 4-O-glucuronide]
420,1390 ± 310,COc1ccc(CCC(=O)O)cc1O[C@@H]1O[C@H](C(=O)O)[C@@H](O)[C@H](O)[C@H]1O [Dihydroisoferulic acid 3-O-glucuronide]
20,800 ± 210,COc1ccc(/C=C/C(=O)O)cc1O[C@@H]1O[C@H](C(=O)O)[C@@H](O)[C@H](O)[C@H]1O [Isoferulic acid 3-O-glucuronide]

Compound,"plasma concentration, CMin [nM]","plasma concentration, Caverage [nM]"
COc1cc(/C=C/C(=O)O)ccc1O[C@@H]1O[C@H](C(=O)O)[C@@H](O)[C@H](O)[C@H]1O [Ferulic acid 4-O-glucuronide],1100,3060 ± 450
